Residues, ends and D or L forms follow the SMILES beside them.
Assays:
[1] = Polyplex stability against NaCl, agarose gel retardation; type: physicochemical; conditions: pDNA condensed with 25 μM peptide, NaCl treatment
[2] = system: plasmid DNA (pDNA, 4.7 kb); type: binding
pDNA = assay: DLS and ζ-potential of peptide/pDNA polyplex; type: physicochemical
Procedure, shortened: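 Plasmid was pEGFP-C2 (4.7 kb), isolated from E. coli DH5α, with purity checked by A260/A280. It was mixed with peptide (0–25 μM) in Tris-HCl (10 mM, pH 7.4). Hydrodynamic size was measured by dynamic light scattering in a 1 cm quartz cuvette, alongside ζ-potential.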

L929 cells [3] = assay: Cellular uptake of CF-labeled peptides by FACS; type: cell-based; conditions: 10 μM CF-labeled peptide, 6 h incubation
Procedure, shortened: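 L929 cells grown in DMEM with 10% FBS and 1% penicillin-streptomycin, seeded at 50×10^4 cells/well, and cultured 24 h. Treated 6 h with 10 μM carboxyfluorescein-labelled peptide. Washed with PBS (10 mM, pH 7.4), detached with 0.25% trypsin, pellet washed three times with PBS, then analysed by flow cytometry.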

L929 cells [4] = assay: Cellular uptake mechanism by FACS; type: cell-based
ctDNA = assay: Hoechst; type: binding; conditions: Hoechst-bound ctDNA titrated with peptide, fluorescence at 460 nm

For `C[C@H](N)C(=O)N[C@@H](C)C(=O)N[C@@H](CCCCN)C(=O)N[C@@H](CCCCN)C(=O)N[C@@H](C)C(=O)N[C@@H](C)C(=O)N[C@@H](C)C(=O)N[C@@H](CCCCN)C(=O)N[C@@H](CCCCN)C(=O)N[C@@H](C)C(=O)N[C@@H](C)C(=O)N[C@@H](C)C(=O)N[C@@H](CCCCN)C(=O)N[C@@H](CCCCN)C(=O)N[C@@H](C)C(=O)N[C@@H](C)C(=O)N[C@@H](C)C(=O)N[C@@H](CCCCN)C(=O)N[C@@H](CCCCN)C(=O)N[C@@H](C)C(N)=O` [Ku-A4] (H-AAKKAAAKKAAAKKAAAKKA-NH2; N-terminus assumed), the “NaCl concentration at which polyplex starts disassembling” value [1] was 250 mM, the “peptide concentration for complete condensation of DNA (gel)” value [2] was 3 µM and the “size of polyplex at higher peptide concentrations” value (pDNA; DLS, pDNA in Tris-HCl 10 mM pH 7.4, higher peptide concentrations (up to 25 μM)) was 140 nm. The “ζ-potential of polyplex at 25 μM peptide” value (pDNA; DNA 200 ng/mL, 25 μM peptide) was “+16.4 mV”, the “cell penetration efficacy (cellular uptake, FACS)” value (L929 cells [3]) was “superior cell penetration ability” and the “inhibition of cellular uptake by macropinocytosis inhibitor amiloride” value (L929 cells [4]) was 48%. For the same molecule, the “reduction of peptide uptake by energy depletion with NaN3” value (L929 cells [4]; 0.1% NaN3 pre-incubated 1 h before peptide) was 38%, the “cellular uptake at 4 °C (reduced to)” value (L929 cells [4]; 1 h pre-incubation at 4 °C then peptide 6 h at 4 °C) was 18% and the “peptide concentration for complete Hoechst displacement” value (ctDNA) was 10 µM.
